Results from ChEMBL document CHEMBL2413032, “Synthesis and evaluation of 1-[2-(4-[(11)C]methoxyphenyl)phenyl]piperazine for imaging of the serotonin 5-HT7 receptor in the rat brain” (Bioorg Med Chem, 2013).
pKi: −log10 of the molar value. The source made the active and inactive calls. No cut-off for these calls is given here.

Tests used:
[1] = molecular target: 5-hydroxytryptamine receptor 7 (Rattus norvegicus) (UniProt P32305); assay: Binding affinity to 5-HT7 in Sprague-Dawley rat pons/medulla at 1 nM after 30 mins by autoradiography; conditions: tested as the 11C-labelled form
In short: (§1)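 Frozen sagittal male Sprague–Dawley rat brain sections were preincubated 3 × 5 min in 50 mM Tris–HCl, pH 7.4, at room temperature. They were then incubated 30 min at room temperature in fresh buffer with 1 nM [11C]tracer, alone or with unlabeled ligand or SB269970 added to define specific binding. Sections were washed 3 × 5 min in cold buffer, dipped in cold water and air-dried. Imaging-plate photo-stimulated luminescence was read in regions of interest; n = 4.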

[2] = molecular target: 5-hydroxytryptamine receptor 7 (Rattus norvegicus, UniProt P32305); assay: Binding affinity to 5-HT7 in rat brain; type: tissue-based
[3] = molecular target: T1, 5-hydroxytryptamine receptor 1A (Rattus norvegicus) (UniProt P19327); assay: Binding affinity to 5-HT1A in Sprague-Dawley rat hippocampus after 30 mins by autoradiography; type: tissue-based
T1 sequence (whole entry): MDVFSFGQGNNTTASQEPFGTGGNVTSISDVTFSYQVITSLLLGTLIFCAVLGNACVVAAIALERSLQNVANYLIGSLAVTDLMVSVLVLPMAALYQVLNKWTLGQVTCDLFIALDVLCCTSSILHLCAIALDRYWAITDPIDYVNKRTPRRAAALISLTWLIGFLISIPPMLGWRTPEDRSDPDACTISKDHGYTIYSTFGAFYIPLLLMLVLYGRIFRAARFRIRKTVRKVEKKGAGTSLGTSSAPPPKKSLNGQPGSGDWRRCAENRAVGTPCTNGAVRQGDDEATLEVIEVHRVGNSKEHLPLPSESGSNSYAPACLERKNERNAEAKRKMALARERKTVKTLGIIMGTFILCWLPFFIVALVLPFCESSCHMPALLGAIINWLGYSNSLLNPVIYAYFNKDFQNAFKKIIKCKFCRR

[4] = molecular target: 5-hydroxytryptamine receptor 7 (Rattus norvegicus) (UniProt P32305); assay: Binding affinity to 5-HT7 in Sprague-Dawley rat straitum at 1 nM after 30 mins by autoradiography; conditions: tested as the 11C-labelled form; in short: as §1
[5] = molecular target: 5-hydroxytryptamine receptor 7 (Rattus norvegicus) (UniProt P32305); assay: Binding affinity to 5-HT7 in Sprague-Dawley rat brain assessed as reduction in total radioactivity at 1 nM after 30 mins by autoradiography in presence of unlabelled compound; conditions: tested as the 11C-labelled form; in short: as §1
[6] = molecular target: 5-hydroxytryptamine receptor 7 (Rattus norvegicus) (UniProt P32305); assay: Binding affinity to 5-HT7 in Sprague-Dawley rat thalamus at 1 nM after 30 mins by autoradiography; conditions: tested as the 11C-labelled form; in short: as §1
[7] = molecular target: T1, 5-hydroxytryptamine receptor 1A (Rattus norvegicus); assay: Binding affinity to 5-HT1A in Sprague-Dawley rat frontal cortex after 30 mins by autoradiography; type: tissue-based
[8] = molecular target: 5-hydroxytryptamine receptor 7 (Rattus norvegicus) (UniProt P32305); assay: Binding affinity to 5-HT7 in Sprague-Dawley rat cerebellum at 1 nM after 30 mins by autoradiography; conditions: tested as the 11C-labelled form; in short: as §1
[9] = molecular target: T1, 5-hydroxytryptamine receptor 1A (Rattus norvegicus); assay: Binding affinity to 5-HT1A in Sprague-Dawley rat hippocampus at 1 nM after 30 mins by autoradiography; type: tissue-based; conditions: tested as the 11C-labelled form
[10] = molecular target: T1, 5-hydroxytryptamine receptor 1A (Rattus norvegicus); assay: Binding affinity to 5-HT1A in Sprague-Dawley rat cerebral cortex at 1 nM after 30 mins by autoradiography; type: tissue-based; conditions: tested as the 11C-labelled form
[11] = molecular target: 5-hydroxytryptamine receptor 7 (Rattus norvegicus) (UniProt P32305); assay: Binding affinity to 5-HT7 in Sprague-Dawley rat brain assessed as reduction in total radioactivity at 1 nM after 30 mins by autoradiography in presence of SB269970; conditions: tested as the 11C-labelled form; in short: as §1
Brain [12] = assay: Biodistribution in Sprague-Dawley rat brain at 0.07 to 0.11 nmol, iv after 3 to 5 mins by HPLC analysis; type: ADME, organism-based; conditions: in vivo
In short: (§2)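 Small-animal PET in male Sprague–Dawley rats (220–240 g, 7 weeks) under isoflurane (5% induction, 1–2% maintenance). A 90-min 3D list-mode emission scan (350–750 keV) started immediately after intravenous tracer injection, framed 4 × 1, 8 × 2, 14 × 5 min. Regional uptake was decay-corrected to injection time and expressed as SUV normalized to injected radioactivity and body weight; n = 3.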

[13] = Drug metabolism in Sprague-Dawley rat brain assessed as intact form at 0.07 to 0.11 nmol, iv after 15 mins by HPLC analysis; type: ADME, organism-based; conditions: read-out: Stability
In short: (§3)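 At 15 and 60 min after intravenous tracer, rat plasma and brain were taken. Brain was homogenized in ice-cold MeCN/H2O (1:1) and centrifuged 15,000 rpm, 2 min, 4 °C. Supernatants were run on radio-HPLC (C18, 4.6 × 250 mm; MeCN/H2O/TFA 4/6/0.05; 1.0 mL/min). Intact fraction = decay-corrected tracer peak area / total peak area × 100.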

Rattus norvegicus = assay: Biodistribution in Sprague-Dawley rat frontal cortex assessed as increase in uptake at 0.07 to 0.11 nmol, iv pre-treated with 3 mg/kg of SB269970 measured up to 90 mins by HPLC analysis relative to control; type: ADME, organism-based; parameters: dose 3 mg/kg, route intravenous; conditions: in vivo
In short: (§4)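 PET blocking study in male Sprague–Dawley rats under isoflurane. SB269970 3 mg/kg, in saline with 10% ethanol and 5% polysorbate 80, was given 1 min before intravenous tracer. A 90-min 3D list-mode scan (350–750 keV) followed. Regional decay-corrected SUV time-activity curves were compared with baseline animals; n = 3 per group.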

[14] = Drug metabolism in Sprague-Dawley rat brain assessed as intact form at 0.07 to 0.11 nmol, iv after 60 mins by HPLC analysis; type: ADME, organism-based; conditions: read-out: Stability; in short: as §3
[15] = Drug metabolism in Sprague-Dawley rat plasma assessed as intact form at 0.07 to 0.11 nmol, iv after 15 mins by HPLC analysis; type: ADME, organism-based; conditions: read-out: Stability; in short: as §3
Hippocampus = assay: Biodistribution in Sprague-Dawley rat hippocampus assessed as increase in uptake at 0.07 to 0.11 nmol, iv pre-treated with 3 mg/kg of SB269970 measured up to 90 mins by HPLC analysis relative to control; type: ADME, organism-based; parameters: dose 3 mg/kg, route intravenous; conditions: in vivo; in short: as §4
Brain [16] = assay: Biodistribution in Sprague-Dawley rat brain at 0.07 to 0.11 nmol, iv after 90 mins by HPLC analysis; type: ADME, organism-based; conditions: in vivo, 1.5 h; in short: as §2
Thalamus = assay: Biodistribution in Sprague-Dawley rat thalamus assessed as increase in uptake at 0.07 to 0.11 nmol, iv pre-treated with 3 mg/kg of SB269970 measured up to 90 mins by HPLC analysis relative to control; type: ADME, organism-based; parameters: dose 3 mg/kg, route intravenous; conditions: in vivo; in short: as §4
[17] = n-Octanol-sodium phosphate buffer partition coefficient, log D of the compound at pH 7.4 by shake flask method; type: physicochemical
In short: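 Shake flask: [11C]tracer (about 150,000 cpm) was mixed with n-octanol (3.0 g) and 0.1 M sodium phosphate-buffered saline, pH 7.40 (3.0 g). The mix was vortexed 3 min at room temperature and centrifuged 3500 rpm for 5 min; n = 3.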

[18] = Drug metabolism in Sprague-Dawley rat plasma assessed as intact form at 0.07 to 0.11 nmol, iv after 60 mins by HPLC analysis; type: ADME, organism-based; conditions: read-out: Stability; in short: as §3
Cerebellum = assay: Biodistribution in Sprague-Dawley rat cerebellum assessed as increase in uptake at 0.07 to 0.11 nmol, iv pre-treated with 3 mg/kg of SB269970 measured up to 90 mins by HPLC analysis relative to control; type: ADME, organism-based; parameters: dose 3 mg/kg, route intravenous; conditions: in vivo; in short: as §4

5-hydroxytryptamine receptor 7 (Rattus norvegicus), sequence (P32305 whole entry): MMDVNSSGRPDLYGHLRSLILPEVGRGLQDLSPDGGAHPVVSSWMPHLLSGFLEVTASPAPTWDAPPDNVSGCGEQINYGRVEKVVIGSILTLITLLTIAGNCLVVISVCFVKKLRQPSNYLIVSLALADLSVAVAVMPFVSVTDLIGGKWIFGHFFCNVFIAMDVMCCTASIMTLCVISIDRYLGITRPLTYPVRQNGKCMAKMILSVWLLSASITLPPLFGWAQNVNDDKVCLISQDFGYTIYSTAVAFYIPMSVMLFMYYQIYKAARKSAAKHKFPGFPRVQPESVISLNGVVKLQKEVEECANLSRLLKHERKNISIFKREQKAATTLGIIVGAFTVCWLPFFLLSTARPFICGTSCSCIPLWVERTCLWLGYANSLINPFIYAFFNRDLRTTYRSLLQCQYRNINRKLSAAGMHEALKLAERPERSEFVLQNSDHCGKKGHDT
5-hydroxytryptamine receptor 7, sequence (P32305 whole entry): as above

Compound: COc1ccc(-c2ccccc2N2CCNCC2)cc1
- Activity [1]: Active
- pKi [2]: 8.59
- Bmax [3]: 5 nM
- Activity [4]: Active
- Activity [5]: inactive
- Activity [6]: Active
- Bmax [7]: 5 nM
- Activity [8]: Active
- Activity [9]: inactive
- Activity [10]: inactive
- Activity [11]: inactive

Compound: [11CH3]Oc1ccc(-c2ccccc2N2CCNCC2)cc1
- SUV (Brain [12]): 1.2
- remaining at 0.25 h [13]: 91%
- fold change (FC) (Rattus norvegicus): 2
- remaining at 1 h [14]: 69%
- remaining at 0.25 h [15]: 51%
- fold change (FC) (Hippocampus): 2
- Drug uptake (Brain [16]): 20%
- fold change (FC) (Thalamus): 2
- logD [17]: 1.67
- remaining at 1 h [18]: 30%
- fold change (FC) (Cerebellum): 2
